Compound activity as filed in PubChem.
Compounds with a hit are over-represented: about 9.6% of the library has one in this group of screens.
MT stabilizer: microtubule stabilization, imaging screen; HeLa tubulin immunostaining HCS, 24 h; share of cells brighter than vehicle mean+2SD; % tubulin-high responders, % at 10 µM; hit rate 0.83% among 200,000; AID 2205;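 active means plate Z-score above 3 for both tubulin-high and condensed-nucleus cell shares, with cell loss under 80%, at 10 µM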;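 further: anti alpha tubulin signal scored within the nucleus-defined area of each cell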
b-catenin transl: beta-catenin nuclear translocation modulation | hit rate 0.3% among 190,000 | AID 1665 | HeLa beta-catenin nuclear translocation, immunofluorescence imaging | nuclear translocation activity, % at 5 µM;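 active means nuclear translocation activity above 50% at 5 µM, with a well cell count of 50 or more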;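 further: per-cell ratio of nuclear to cytoplasmic median beta-catenin stain intensity; plate controls were DMSO negative control for no effect and GSK-3 inhibitor IX positive control for full effect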
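Test system: human HeLa cells, native beta-catenin. Compound dosing: 5 µM primary single dose, 0.1% DMSO, 0.02–20 µM confirmation series. Incubation: compound exposure 24 h at 37°C. Detection: beta-catenin immunostaining with DAPI counterstain, 20x imaging, 6 fields/well. Read-out basis: Nuclear/cytoplasmic beta-catenin signal ratio, % activation.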
Ba/F3 V617F tox: loss of viability in JAK2V617F-driven Ba/F3 cells. inhibition, % at 5.6 µM. hit rate 1.1% among 220,000. Ba/F3 EpoR-JAK2V617F viability, ATP luminescence. AID 1446;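 active means inhibition above the campaign mean plus 3 SD over all tested compounds, cut at about 24% in these data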;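 further: cytokine-independent growth of Ba/F3 cells driven by EpoR plus mutant JAK2; 0% = DMSO-treated cells and 100% = JAK inhibitor I control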
Lmaj promast: inhibitors of Leishmania major promastigote growth. inhibition, % at 10 µM. hit rate 9% among 200,000. Leishmania major promastigotes, resazurin fluorescence viability; in the data active means inhibition above about 50%;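 further: promastigotes grown with compound for 44 hours at 28 °C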
BaF3 tox: counter-screen for JAK2V617F inhibitors: parental Ba/F3 viability inhibitors; CellTiter-Glo ATP luminescence; inhibition, % at 5.6 µM; hit rate 1.1% among 220,000; AID 1486;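 active means inhibition above a per-campaign cutoff, the mean inhibition of all tested compounds plus 3 SD, cut at about 27% in these data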;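 further: 0% = DMSO wells and 100% = JAK Inhibitor I control wells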
APP 5UTR inh: APP translation inhibition; SH-SY5Y APP 5'UTR-luciferase reporter, luminescence; hit rate 0.82% among 190,000; AID 1285; inhibition, % at 2 µM;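 active means inhibition above a set limit, derived from the sample mean plus 3 SD, cut at about 45% in these data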
Lmaj promast 1uM: inhibitors of Leishmania major promastigote growth, repeat at 1 uM; shares compounds with Lmaj promast; L. major promastigote growth, resazurin fluorescence, 48 h; inhibition, % at 1 µM; hit rate 13% among 1,100;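 active means inhibition above about 50% in both repeat tests, limit read from the data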
BaF3 tox 2: reduces parental Ba/F3 viability, JAK2V617F counter-screen; inhibition, % at 5.6 µM; CellTiter-Glo luminescence; cells kept alive by added IL-3; AID 1520; hit rate 31% among 580; shares compounds with Ba/F3 V617F tox;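 active means cell growth inhibition above the hit limit set in the earlier mutant JAK2 cell screen, cut at about 27% in these data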;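 further: plate controls were DMSO-treated cells for no effect and JAK Inhibitor I control wells for full effect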
JAK2V617F conf: confirmation: loss of viability in JAK2V617F-dependent Ba/F3 cells | shares compounds with Ba/F3 V617F tox | Ba/F3 EpoR-JAK2V617F viability, CellTiter-Glo luminescence | inhibition, % at 5.6 µM | hit rate 66% among 580 | AID 1521;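 active means mean inhibition above the hit cutoff derived in the earlier primary screen, cut at about 25% in these data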;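 further: 0% = DMSO-treated cells and 100% = JAK inhibitor I control wells; higher means lower luminescence from reduced cell ATP and viability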
* = called active by the depositor.

How did O=[N+]([O-])c1ccc(-c2nc(-c3cccs3)c(-c3cccs3)[nH]2)cc1 do in these assays?
MT stabilizer: 3; Ba/F3 V617F tox: -3; Lmaj promast: 92*; BaF3 tox: 7; APP 5UTR inh: 17; Lmaj promast 1uM: 55*

What do the screens show for `COc1cc(C(=O)NNC2=NC(C)(C)Cc3cc(C)c(C)cc32)cc(OC)c1OC`?
MT stabilizer: 4; b-catenin transl: -1; Ba/F3 V617F tox: 1; Lmaj promast: 6; BaF3 tox: 9; APP 5UTR inh: -2

Results for O=S(=O)(CCSc1nc2ccccc2s1)c1nc2ccccc2s1 ?
MT stabilizer: 11*; b-catenin transl: 3; Ba/F3 V617F tox: 40*; Lmaj promast: 100*; BaF3 tox: -2; APP 5UTR inh: 30; Lmaj promast 1uM: 54*; BaF3 tox 2: 36*; JAK2V617F conf: 100*

Results for NS(=O)(=O)c1cc(C(=O)N2CCc3ccccc32)c(Cl)cc1Cl ?
MT stabilizer: 1; b-catenin transl: 4; Ba/F3 V617F tox: -1; Lmaj promast: -3; BaF3 tox: 5; APP 5UTR inh: 7

What do the screens show for `CC(C)(C)c1ccc(-c2nc(C=O)c3ccccn23)cc1`?
MT stabilizer: 2; b-catenin transl: 1; Ba/F3 V617F tox: 0; Lmaj promast: 63*; BaF3 tox: 3; APP 5UTR inh: -4; Lmaj promast 1uM: 2

How did CCOC(=O)CSC1=C(C#N)C(c2ccc(C)cc2)C(C(=O)OC)C(=O)N1 (configuration not stated) do in these assays?
MT stabilizer: 1; b-catenin transl: -14; Ba/F3 V617F tox: -1; Lmaj promast: 6; BaF3 tox: 7; APP 5UTR inh: 12

Results for COc1ccc(NC(=O)/C(Cl)=C(/Cl)S(=O)Cc2ccccc2Cl)cn1 (configuration not stated) ?
MT stabilizer: 21; b-catenin transl: -4; Ba/F3 V617F tox: 102*; Lmaj promast: 101*; BaF3 tox: 103*; APP 5UTR inh: 94*; Lmaj promast 1uM: 100*

How did COc1ccc2c(c1)C(=O)[C@@H](O)[C@H](c1ccc(OC)c(Br)c1)O2 do in these assays?
MT stabilizer: 3; Ba/F3 V617F tox: -1; Lmaj promast: 98*; BaF3 tox: 8; APP 5UTR inh: -28; Lmaj promast 1uM: -58

Results for O=C(Nc1cccn(Cc2ccccc2)c1=O)NC1CCCCC1 ?
MT stabilizer: 2; b-catenin transl: 3; Ba/F3 V617F tox: 3; Lmaj promast: 78*; BaF3 tox: 11; APP 5UTR inh: -5; Lmaj promast 1uM: 4

How did Cc1ccc(C2CC(=O)c3cnn(-c4nc(C)cc(C)n4)c3C2)cc1 (configuration not stated) do in these assays?
MT stabilizer: 2; b-catenin transl: -2; Ba/F3 V617F tox: -1; Lmaj promast: 75*; BaF3 tox: 5; APP 5UTR inh: -4; Lmaj promast 1uM: 16

Results for Cc1oc(-c2cccs2)nc1CN1CCN(C2CCCC2)C(CCO)C1 (configuration not stated) ?
MT stabilizer: 2; b-catenin transl: -3; Ba/F3 V617F tox: -1; Lmaj promast: 20; BaF3 tox: 7; APP 5UTR inh: 6

How did COc1ccccc1CCc1nnc(CCC(=O)NCC[C@@H]2C[C@@H]3C=C[C@H]2C3)o1 do in these assays?
MT stabilizer: 2; b-catenin transl: -2; Ba/F3 V617F tox: -4; Lmaj promast: -5; BaF3 tox: 6; APP 5UTR inh: 3

How did CC(Oc1cccc(Cl)c1)C(=O)Nc1ccncc1 (configuration not stated) do in these assays?
MT stabilizer: 2; b-catenin transl: 0; Ba/F3 V617F tox: -2; Lmaj promast: -2; BaF3 tox: 5; APP 5UTR inh: -4

What do the screens show for `CN(C)CC1CCCCC1OC(=O)c1ccc(Cl)cc1Cl` (configuration not stated)?
MT stabilizer: 2; b-catenin transl: -3; Ba/F3 V617F tox: -2; Lmaj promast: 2; BaF3 tox: 4; APP 5UTR inh: -19

What do the screens show for `COc1ccc(C(=O)CCNc2ccc3c(c2)OCCO3)cc1`?
MT stabilizer: 2; b-catenin transl: 1; Ba/F3 V617F tox: 0; Lmaj promast: 8; BaF3 tox: 0; APP 5UTR inh: -23

How did CCc1nc(SCC(=O)Nc2sc(C)c(C)c2C(=O)OC)c2ccccc2n1 do in these assays?
MT stabilizer: 1; b-catenin transl: -1; Ba/F3 V617F tox: -5; Lmaj promast: 31; BaF3 tox: 5; APP 5UTR inh: 8

What do the screens show for `COC(=O)C(C)Sc1nc(-c2ccc(OC)cc2)nc2c1c(=O)n(C)c(=O)n2C` (configuration not stated)?
MT stabilizer: 4; Ba/F3 V617F tox: -5; Lmaj promast: -11; BaF3 tox: -1; APP 5UTR inh: -8

How did O=C(/C=C/c1ccccc1[N+](=O)[O-])c1ccccc1Br do in these assays?
MT stabilizer: 29*; b-catenin transl: 0; Ba/F3 V617F tox: 5; Lmaj promast: 100*; BaF3 tox: 10; APP 5UTR inh: -17; Lmaj promast 1uM: 27

How did O=C(c1ccco1)N(Cc1cc2ccccc2[nH]c1=O)C1CCCCC1 do in these assays?
MT stabilizer: 1; b-catenin transl: -2; Ba/F3 V617F tox: -5; Lmaj promast: 4; BaF3 tox: -4; APP 5UTR inh: -14

What do the screens show for `CCOC(=O)c1c(NC(=O)Cn2cnc([N+](=O)[O-])n2)sc(C)c1C`?
MT stabilizer: 3; b-catenin transl: 0; Ba/F3 V617F tox: -4; Lmaj promast: 52*; BaF3 tox: -2; APP 5UTR inh: 30; Lmaj promast 1uM: -4

What do the screens show for `O=c1c2ccccc2nc2c3ccccc3c(NCCN3CCOCC3)nn12`?
MT stabilizer: 2; b-catenin transl: 0; Ba/F3 V617F tox: 3; Lmaj promast: 100*; BaF3 tox: 15; APP 5UTR inh: -2; Lmaj promast 1uM: 6

How did CCC(C#CCN1CCCCC1)(CC)OCCC#N do in these assays?
MT stabilizer: 2; Ba/F3 V617F tox: -2; Lmaj promast: 65*; BaF3 tox: 4; APP 5UTR inh: -2; Lmaj promast 1uM: -4

What do the screens show for `CCOC(=O)c1cc2c(=O)n3ccccc3nc2n(Cc2ccccc2)c1=N`?
MT stabilizer: 1; Ba/F3 V617F tox: -4; Lmaj promast: 14; BaF3 tox: -2; APP 5UTR inh: -4

What do the screens show for `O=C(Nc1nc2ccsc2c(=O)s1)c1ccc(Cl)cc1`?
b-catenin transl: 0; Ba/F3 V617F tox: 0; BaF3 tox: -1

How did COc1ccc(S(=O)(=O)Nc2ccc(O)c3ccccc23)cc1 do in these assays?
MT stabilizer: 1; b-catenin transl: 0; Ba/F3 V617F tox: -2; Lmaj promast: 100*; BaF3 tox: 3; APP 5UTR inh: 9; Lmaj promast 1uM: 97*
